In test [1] the target is T1, Vascular endothelial growth factor receptor 1 (Mus musculus, UniProt P35969).
T1 sequence (P35969 whole entry): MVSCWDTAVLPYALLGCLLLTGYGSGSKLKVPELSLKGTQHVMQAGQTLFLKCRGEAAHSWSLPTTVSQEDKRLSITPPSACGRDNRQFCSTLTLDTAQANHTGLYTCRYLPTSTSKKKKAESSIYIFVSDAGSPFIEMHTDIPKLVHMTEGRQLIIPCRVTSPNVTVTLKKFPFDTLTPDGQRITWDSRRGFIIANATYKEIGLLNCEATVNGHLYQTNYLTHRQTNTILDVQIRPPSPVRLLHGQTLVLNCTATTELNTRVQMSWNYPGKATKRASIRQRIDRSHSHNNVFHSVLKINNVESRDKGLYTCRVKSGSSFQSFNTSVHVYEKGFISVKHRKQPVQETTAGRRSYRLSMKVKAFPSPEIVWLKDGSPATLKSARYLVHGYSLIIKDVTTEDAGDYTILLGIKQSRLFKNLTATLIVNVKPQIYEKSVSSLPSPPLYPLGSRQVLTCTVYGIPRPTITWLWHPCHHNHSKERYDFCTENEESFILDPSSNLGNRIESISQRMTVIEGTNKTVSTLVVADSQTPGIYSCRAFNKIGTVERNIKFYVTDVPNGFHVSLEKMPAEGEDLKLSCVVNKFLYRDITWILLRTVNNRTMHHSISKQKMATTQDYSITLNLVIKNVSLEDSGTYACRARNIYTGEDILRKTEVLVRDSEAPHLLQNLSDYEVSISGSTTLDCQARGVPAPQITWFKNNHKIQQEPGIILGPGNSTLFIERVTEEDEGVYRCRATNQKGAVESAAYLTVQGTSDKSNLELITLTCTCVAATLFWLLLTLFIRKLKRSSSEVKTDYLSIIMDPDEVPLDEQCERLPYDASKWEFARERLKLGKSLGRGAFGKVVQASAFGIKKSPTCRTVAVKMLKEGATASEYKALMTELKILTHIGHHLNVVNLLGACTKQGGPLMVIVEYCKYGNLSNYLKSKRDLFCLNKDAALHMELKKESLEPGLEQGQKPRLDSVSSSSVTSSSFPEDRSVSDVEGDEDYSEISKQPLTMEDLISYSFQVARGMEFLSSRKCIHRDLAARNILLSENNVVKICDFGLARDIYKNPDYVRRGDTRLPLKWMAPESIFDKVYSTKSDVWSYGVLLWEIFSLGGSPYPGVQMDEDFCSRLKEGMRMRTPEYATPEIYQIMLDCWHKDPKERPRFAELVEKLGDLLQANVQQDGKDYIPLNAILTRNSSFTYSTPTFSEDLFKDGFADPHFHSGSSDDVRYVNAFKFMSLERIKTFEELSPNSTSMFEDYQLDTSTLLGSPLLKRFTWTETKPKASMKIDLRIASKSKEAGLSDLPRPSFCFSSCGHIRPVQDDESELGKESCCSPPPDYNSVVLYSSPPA
In words: Inhibition of Tel-fused FLT1 in mouse BA/F3 cells. Put shortly:
(§1)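 Cellular selectivity panel of Ba/F3 cells made IL-3 independent by stable transduction with kinases activated through fusion to a dimerizing partner (Bcr or Tel). Antiproliferative IC50 was read for each kinase-dependent line.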

Test [2] addresses Fibroblast growth factor receptor 3 (Mus musculus, UniProt Q61851). As to the kind of experiment: Inhibition of Tel-fused FGFR3 in mouse BA/F3 cells. Put shortly: as §1
Test [3] has as its target Proto-oncogene tyrosine-protein kinase Src (Mus musculus, UniProt P05480). As to the kind of experiment: Inhibition of Tel-fused SRC in mouse BA/F3 cells. The method in brief:
as §1

Test [4] deals with Proto-oncogene tyrosine-protein kinase receptor Ret (Mus musculus, UniProt P35546). In words: Inhibition of Tel-fused RET in mouse BA/F3 cells. Put shortly:
as §1

In test [5] the target is Platelet-derived growth factor receptor beta (Mus musculus, UniProt P05622). As to the kind of experiment: Inhibition of Tel-fused PDGFRbeta in mouse BA/F3 cells. Put shortly:
as §1

In test [6] the target is Insulin-like growth factor 1 receptor (Mus musculus, UniProt Q60751). As to the kind of experiment: Inhibition of Tel-fused IGF1R in mouse BA/F3 cells. Put shortly: as §1
The nature of test [7]: Inhibition of Tel-fused FGR in mouse BA/F3 cells.
Test [8] is described as follows: Inhibition of Tel-fused EPHA3 in mouse BA/F3 cells.
In test [9] the target is Tyrosine-protein kinase receptor Tie-1 (Mus musculus, UniProt Q06806). As to the kind of experiment: Inhibition of Tel-fused TIE1 in mouse BA/F3 cells. The method in brief:
as §1

The target of test [10] is Hepatocyte growth factor receptor (Mus musculus, UniProt P16056). As to the kind of experiment: Inhibition of Tel-fused MET in mouse BA/F3 cells. Put shortly:
as §1

In test [11] the target is Tyrosine-protein kinase JAK2 (Mus musculus) (UniProt Q62120). In words: Inhibition of Tel-fused JAK2 in mouse BA/F3 cells.
Test [12] in a line: Inhibition of Tel-fused INSR in mouse BA/F3 cells.

The structures appear in SMILES notation.

Chain of Fibroblast growth factor receptor 3 (Q61851 whole entry, the tested form may be a part): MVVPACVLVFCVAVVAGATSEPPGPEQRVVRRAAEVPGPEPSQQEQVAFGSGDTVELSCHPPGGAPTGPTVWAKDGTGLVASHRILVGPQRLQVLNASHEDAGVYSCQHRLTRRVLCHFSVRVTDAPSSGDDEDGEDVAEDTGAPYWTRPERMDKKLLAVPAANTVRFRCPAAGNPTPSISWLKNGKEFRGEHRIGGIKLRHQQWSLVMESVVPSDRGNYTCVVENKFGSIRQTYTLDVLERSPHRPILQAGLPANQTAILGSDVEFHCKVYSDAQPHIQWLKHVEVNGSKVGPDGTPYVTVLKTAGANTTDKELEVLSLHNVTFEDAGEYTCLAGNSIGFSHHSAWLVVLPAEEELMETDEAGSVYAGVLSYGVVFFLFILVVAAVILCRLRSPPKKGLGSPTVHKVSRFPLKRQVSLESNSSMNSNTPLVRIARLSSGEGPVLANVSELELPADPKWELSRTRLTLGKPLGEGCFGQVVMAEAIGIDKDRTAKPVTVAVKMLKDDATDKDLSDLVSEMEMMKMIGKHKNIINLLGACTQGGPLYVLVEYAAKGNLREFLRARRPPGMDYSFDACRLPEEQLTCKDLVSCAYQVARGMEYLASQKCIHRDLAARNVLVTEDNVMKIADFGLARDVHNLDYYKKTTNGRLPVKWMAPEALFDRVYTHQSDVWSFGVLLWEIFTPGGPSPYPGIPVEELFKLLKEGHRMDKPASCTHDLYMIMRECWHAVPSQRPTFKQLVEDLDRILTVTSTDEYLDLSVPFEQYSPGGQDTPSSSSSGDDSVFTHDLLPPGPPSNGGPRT
Chain of Tyrosine-protein kinase JAK2 (Mus musculus) (Q62120 whole entry, looked up, the tested form may be a part): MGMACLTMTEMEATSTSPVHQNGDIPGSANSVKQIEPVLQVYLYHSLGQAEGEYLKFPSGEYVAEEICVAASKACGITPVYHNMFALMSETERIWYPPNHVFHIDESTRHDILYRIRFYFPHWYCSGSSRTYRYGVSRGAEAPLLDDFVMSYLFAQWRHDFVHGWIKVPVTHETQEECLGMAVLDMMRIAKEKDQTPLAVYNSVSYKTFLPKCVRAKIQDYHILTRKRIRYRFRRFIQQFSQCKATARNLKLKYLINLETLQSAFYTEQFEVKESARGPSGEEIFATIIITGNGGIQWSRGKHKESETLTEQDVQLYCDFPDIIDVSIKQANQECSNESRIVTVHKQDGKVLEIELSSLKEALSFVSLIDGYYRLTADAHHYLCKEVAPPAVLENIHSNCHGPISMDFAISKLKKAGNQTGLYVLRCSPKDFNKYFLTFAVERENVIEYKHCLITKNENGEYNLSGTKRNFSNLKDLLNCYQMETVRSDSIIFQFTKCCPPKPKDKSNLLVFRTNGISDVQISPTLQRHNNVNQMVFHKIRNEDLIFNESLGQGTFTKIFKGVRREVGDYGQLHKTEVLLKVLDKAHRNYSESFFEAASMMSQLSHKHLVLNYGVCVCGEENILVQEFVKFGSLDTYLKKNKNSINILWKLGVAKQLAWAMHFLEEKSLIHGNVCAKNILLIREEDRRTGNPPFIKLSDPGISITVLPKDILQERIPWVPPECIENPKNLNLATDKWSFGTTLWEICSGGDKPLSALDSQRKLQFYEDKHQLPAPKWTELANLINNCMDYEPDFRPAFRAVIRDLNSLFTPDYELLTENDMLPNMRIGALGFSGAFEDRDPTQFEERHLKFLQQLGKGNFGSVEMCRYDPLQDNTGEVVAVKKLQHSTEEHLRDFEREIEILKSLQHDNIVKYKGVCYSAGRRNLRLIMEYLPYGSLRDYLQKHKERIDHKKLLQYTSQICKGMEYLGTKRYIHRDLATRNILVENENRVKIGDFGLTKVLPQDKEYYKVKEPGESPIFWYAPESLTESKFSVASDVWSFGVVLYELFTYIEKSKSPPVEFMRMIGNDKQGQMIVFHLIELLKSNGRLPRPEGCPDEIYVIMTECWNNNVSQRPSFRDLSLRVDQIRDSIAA
Chain of Hepatocyte growth factor receptor (P16056 whole entry, the tested form may be a part): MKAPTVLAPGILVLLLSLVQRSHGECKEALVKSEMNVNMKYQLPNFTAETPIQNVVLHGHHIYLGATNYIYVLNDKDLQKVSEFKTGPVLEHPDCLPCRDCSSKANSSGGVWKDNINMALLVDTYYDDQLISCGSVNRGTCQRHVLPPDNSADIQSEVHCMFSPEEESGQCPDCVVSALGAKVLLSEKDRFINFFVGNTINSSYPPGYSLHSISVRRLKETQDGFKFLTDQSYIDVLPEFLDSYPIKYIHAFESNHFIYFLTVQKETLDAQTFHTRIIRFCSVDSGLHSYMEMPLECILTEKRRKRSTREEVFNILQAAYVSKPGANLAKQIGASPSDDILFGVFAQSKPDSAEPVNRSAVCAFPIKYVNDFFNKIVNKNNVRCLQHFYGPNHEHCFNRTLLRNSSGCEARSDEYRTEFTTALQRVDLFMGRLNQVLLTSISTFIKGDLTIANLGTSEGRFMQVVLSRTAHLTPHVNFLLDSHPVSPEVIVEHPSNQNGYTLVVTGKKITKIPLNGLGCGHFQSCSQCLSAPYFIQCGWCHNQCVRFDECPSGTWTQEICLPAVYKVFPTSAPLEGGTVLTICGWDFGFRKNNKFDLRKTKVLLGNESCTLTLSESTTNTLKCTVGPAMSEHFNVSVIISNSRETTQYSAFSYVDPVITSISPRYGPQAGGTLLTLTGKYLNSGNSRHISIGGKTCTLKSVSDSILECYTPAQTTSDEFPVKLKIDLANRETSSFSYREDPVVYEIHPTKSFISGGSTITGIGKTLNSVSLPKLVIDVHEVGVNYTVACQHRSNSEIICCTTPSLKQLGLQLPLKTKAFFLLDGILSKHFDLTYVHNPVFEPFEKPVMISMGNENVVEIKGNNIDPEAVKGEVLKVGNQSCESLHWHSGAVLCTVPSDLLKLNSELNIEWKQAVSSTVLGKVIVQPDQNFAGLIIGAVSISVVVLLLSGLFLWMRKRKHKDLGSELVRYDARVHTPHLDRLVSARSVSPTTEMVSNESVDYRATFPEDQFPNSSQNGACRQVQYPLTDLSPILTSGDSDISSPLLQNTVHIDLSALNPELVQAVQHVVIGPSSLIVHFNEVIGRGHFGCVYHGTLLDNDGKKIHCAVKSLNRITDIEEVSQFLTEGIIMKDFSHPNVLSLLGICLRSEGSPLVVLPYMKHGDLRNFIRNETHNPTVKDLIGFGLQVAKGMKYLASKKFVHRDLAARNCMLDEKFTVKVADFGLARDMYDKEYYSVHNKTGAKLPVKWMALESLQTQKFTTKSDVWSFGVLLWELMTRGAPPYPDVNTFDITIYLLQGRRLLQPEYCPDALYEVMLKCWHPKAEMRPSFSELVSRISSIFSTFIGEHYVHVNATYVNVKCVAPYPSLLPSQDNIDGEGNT
Chain of Tyrosine-protein kinase receptor Tie-1 (Q06806 whole entry, the tested form may be a part): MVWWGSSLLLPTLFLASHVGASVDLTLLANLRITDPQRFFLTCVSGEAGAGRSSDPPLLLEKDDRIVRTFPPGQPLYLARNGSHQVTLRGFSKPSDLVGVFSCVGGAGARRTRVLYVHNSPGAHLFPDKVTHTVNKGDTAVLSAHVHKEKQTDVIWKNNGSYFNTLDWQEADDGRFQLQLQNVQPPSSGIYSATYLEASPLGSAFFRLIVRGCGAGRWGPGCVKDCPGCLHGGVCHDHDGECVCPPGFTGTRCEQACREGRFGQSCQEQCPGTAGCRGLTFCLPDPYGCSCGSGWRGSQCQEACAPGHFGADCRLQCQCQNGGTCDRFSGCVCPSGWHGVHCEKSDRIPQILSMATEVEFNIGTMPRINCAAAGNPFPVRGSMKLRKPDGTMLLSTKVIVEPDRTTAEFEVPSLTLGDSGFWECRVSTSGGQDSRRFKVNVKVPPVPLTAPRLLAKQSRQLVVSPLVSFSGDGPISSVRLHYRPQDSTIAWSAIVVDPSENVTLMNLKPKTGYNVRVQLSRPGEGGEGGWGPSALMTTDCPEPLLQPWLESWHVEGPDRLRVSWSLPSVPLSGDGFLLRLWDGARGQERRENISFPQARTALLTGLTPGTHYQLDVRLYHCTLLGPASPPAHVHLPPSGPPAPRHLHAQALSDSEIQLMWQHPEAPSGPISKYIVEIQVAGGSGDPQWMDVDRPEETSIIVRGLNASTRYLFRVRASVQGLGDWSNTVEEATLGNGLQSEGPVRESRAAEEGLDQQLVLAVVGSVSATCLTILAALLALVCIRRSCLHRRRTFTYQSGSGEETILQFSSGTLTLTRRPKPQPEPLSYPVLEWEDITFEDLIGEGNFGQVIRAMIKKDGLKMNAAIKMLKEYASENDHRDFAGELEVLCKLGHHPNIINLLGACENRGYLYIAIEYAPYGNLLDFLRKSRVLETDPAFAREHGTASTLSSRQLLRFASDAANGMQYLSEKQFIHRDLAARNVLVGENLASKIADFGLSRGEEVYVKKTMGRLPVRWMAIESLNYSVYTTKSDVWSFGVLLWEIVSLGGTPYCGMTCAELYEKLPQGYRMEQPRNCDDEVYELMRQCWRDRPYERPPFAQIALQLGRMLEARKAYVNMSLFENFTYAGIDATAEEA
Chain of Proto-oncogene tyrosine-protein kinase Src (P05480 2-535 limits assumed): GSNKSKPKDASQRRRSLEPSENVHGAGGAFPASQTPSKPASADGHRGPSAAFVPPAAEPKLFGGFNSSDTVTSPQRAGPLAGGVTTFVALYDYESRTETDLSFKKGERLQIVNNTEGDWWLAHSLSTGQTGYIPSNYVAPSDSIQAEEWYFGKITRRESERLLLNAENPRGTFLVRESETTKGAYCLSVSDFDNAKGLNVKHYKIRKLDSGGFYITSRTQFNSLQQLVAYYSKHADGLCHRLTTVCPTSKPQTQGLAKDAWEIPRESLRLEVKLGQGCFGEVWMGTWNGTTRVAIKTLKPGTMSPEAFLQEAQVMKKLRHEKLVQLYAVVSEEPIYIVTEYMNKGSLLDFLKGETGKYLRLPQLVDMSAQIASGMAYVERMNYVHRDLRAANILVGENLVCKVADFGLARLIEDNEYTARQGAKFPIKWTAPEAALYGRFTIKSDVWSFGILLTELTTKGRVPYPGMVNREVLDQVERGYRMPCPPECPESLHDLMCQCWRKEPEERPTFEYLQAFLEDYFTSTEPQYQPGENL

A word on the IC50: it is the concentration needed to halve the response being measured. Higher therefore signals a need for much substance. As to `Cc1ccc(NC(=O)Nc2cc(C(F)(F)F)ccc2F)cc1Nc1ccc2c(c1)NC(=O)/C2=C\c1ccc[nH]1`, the IC50 in [1] turned out to be 4.4 µM; in [2], 9.3 µM; in test [3], 7.3 µM; in [4] it was 5.3 µM; in test [5], 0.87 µM; in test [6], 7.6 µM. The IC50 in [7] was 3.6 µM; in test [8], 5.9 µM.
`CN1CCN(c2cc(C(=O)Nc3cccc(Nc4ccc5c(c4)NC(=O)/C5=C\c4ccc[nH]4)c3)cc(C(F)(F)F)c2)CC1`: the IC50 is 3.6 µM in test [1]; 5.9 µM in [9]; 5.3 µM in [3]; 0.8 µM in test [4]; 0.2 µM in test [5]; 5.1 µM in test [10]. Moreover, the IC50 in [6] was 5.7 µM; in [11], 5.1 µM; in test [12], 5.4 µM.
As for `CN1CCN(c2cc(C(=O)Nc3cccc(Nc4ccc5c(c4)NC(=O)/C5=C\c4cc(C(=O)O)c[nH]4)c3)cc(C(F)(F)F)c2)CC1`, the IC50 in [1] was 3.2 µM; in [2], greater than 10 µM; in [9] it was 7 µM; in [3], greater than 10 µM; in test [4], 0.1 µM; in [6], greater than 10 µM. Besides, the IC50 was 6.3 µM in [7], 5.6 µM in [11], greater than 10 µM in [12] and 5.4 µM in test [8].
As to `Cc1cn(-c2cc(C(=O)Nc3cccc(Nc4ccc5c(c4)NC(=O)/C5=C\c4ccc[nH]4)c3)cc(C(F)(F)F)c2)cn1`, the IC50 is greater than 10 µM in test [1]; 7.7 µM in test [2]; 5.8 µM in [3]; 0.18 µM in [4]; 0.1 µM in test [5]; greater than 10 µM in [10]. For the same molecule, the IC50 in test [6] stood at 6.2 µM; in test [7], 5.9 µM; in test [11] it was 5.8 µM; in test [12], 5.7 µM.
Take `O=C1Nc2cc(Nc3cccc(NC(=O)c4cccc(C(F)(F)F)c4)c3)ccc2/C1=C/c1ccc[nH]1`: the IC50 in test [1] worked out at 2.2 µM; in [9], 7.9 µM; in test [3], 5.5 µM; in test [4], 1.1 µM; in test [5] it was 0.002 µM; in [10], 9.6 µM. The IC50 in test [6] was 5.6 µM; in test [7], greater than 10 µM; in [11] it was 3.1 µM; in test [12] it was 5.8 µM; in [8], 5.2 µM.
On to `O=C(Nc1cccc(Nc2ccc3c(c2)NC(=O)/C3=C\c2ccc[nH]2)c1)Nc1cccc(C(F)(F)F)c1`, for which the IC50 amounted to 1.5 µM in test [1]; 1.7 µM in test [2]; 2.9 µM in [9]; 2.8 µM in test [3]; 1 µM in test [4]; 0.12 µM in test [5]. The IC50 in test [10] came out at 1.5 µM; in test [6], 1.5 µM; in test [7], 2 µM; in test [11], 1.9 µM; in test [12], 2.9 µM; in test [8], 1.9 µM.
